The list is not random: actives were taken first. Their share in the collection is about 3.5%.
MrgX1 allo act = positive allosteric modulators of MrgX1, primary screen, HEK293 cells, Fluo-4 calcium flux. hit rate 0.63% among 310,000. Mas-related G-protein coupled receptor member X1 (Homo sapiens), Q96LB2. B-score at 10 µM. FDSS; stronger effect = higher value;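 active = plate-corrected calcium response at least 3 library SD above typical, normal starting fluorescence, not activating the receptor alone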;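 note: compound read alongside a low EC10 to EC30 dose of BAM8-22 agonist; peak minus trough fluorescence over baseline measured at the second addition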
Target sequence (Q96LB2 whole entry, looked up): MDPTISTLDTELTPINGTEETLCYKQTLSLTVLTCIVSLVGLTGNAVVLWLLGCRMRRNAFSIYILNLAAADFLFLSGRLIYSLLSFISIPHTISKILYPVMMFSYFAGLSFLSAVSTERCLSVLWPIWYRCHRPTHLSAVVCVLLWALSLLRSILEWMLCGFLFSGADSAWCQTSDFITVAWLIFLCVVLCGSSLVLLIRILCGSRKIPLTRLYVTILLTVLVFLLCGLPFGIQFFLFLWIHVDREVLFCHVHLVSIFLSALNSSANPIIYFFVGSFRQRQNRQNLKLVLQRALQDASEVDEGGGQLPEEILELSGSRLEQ
MrgX1 agonist = agonists of human MrgX1 receptor, primary screen, HEK293 cells, Fluo-4 calcium flux; Mas-related G-protein coupled receptor member X1 (Homo sapiens), Q96LB2; Fluo-4 calcium fluorescence, agonist mode; stronger effect = higher value; B-score at 10 µM; hit rate 0.44% among 310,000; AID 588627, 2011;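 active = calcium response B-score plate-corrected fluorescence ratio at least 3 library SD, with starting fluorescence B-score inside 5 SD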
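Material: HEK293 cells stably expressing human MrgX1 receptor | Quantity: 15,000 cells per well | Times: Cells plated overnight, dye loaded 0.5 h 37 °C, 0.5 h room temperature | Measured by: Kinetic Fluo-4 NW fluorescence of intracellular calcium | Control set: Positive and negative controls per plate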
RGS4 inh = RGS4 inhibitors, primary screen, cell-based, HEK293 M3R inducible RGS4, calcium flux; Regulator of G-protein signaling 4 (Homo sapiens), P49798; Fluo-4 calcium flux; stronger effect = higher value; triggered by carbachol at its EC20; B-score at 10 µM; hit rate 0.45% among 310,000; AID 463165, 2010;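 active = B-score, a plate-corrected calcium signal, over three deviations above library mean, with baseline fluorescence within five deviations of library mean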;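 note: RGS4 expression induced by doxycycline in cells with stable M3 receptor; B-score is computed from the integrated fluorescence ratio over baseline after carbachol; higher B-score means a larger calcium signal and so more RGS4 inhibition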
Target sequence (P49798 whole entry, looked up): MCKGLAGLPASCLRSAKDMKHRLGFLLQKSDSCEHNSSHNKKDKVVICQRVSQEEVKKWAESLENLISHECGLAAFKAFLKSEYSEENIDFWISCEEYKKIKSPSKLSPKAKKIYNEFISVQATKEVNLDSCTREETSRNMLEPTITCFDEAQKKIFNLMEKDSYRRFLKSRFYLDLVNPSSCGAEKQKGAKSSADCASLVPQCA
MrgX1 antag = antagonists of human MrgX1 receptor, primary screen, HEK293 cells, Fluo-4 calcium flux. BAM8-22 antagonism; stronger effect = lower value. hit rate 1.3% among 310,000. B-score at 10 µM;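 active = calcium-response B-score plate-corrected more than 3 library SD below zero, starting fluorescence within 5 deviations, no agonist response on first addition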;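 note: peak minus trough fluorescence over baseline after final BAM8-22 challenge near maximal dose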
RGS4 act = RGS4 potentiators or activators, primary screen, cell-based, HEK293 M3R inducible RGS4, calcium flux | carbachol calcium flux Fluo4; stronger effect = lower value | B-score at 10 µM | hit rate 0.92% among 310,000 | AID 463111, 2010;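 active = B-score of the integrated calcium signal more than 4 SD below the library mean, with starting fluorescence not abnormally high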;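 note: negative B-score means reduced calcium response which marks RGS4 activation or potentiation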
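Assay system: Inducible-RGS4 HEK293 cells carrying M3 receptor | Schedule: Compound preincubation 20 min at room temperature before agonist | Signal: Kinetic calcium fluorescence imaging with Fluo4-AM dye, 2 µM | Read-out basis: B score from integrated fluorescence ratio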
Active calls of the source: *; i = inactive; · = no result given.

SMILES | MrgX1 allo act | MrgX1 agonist | RGS4 inh | MrgX1 antag | RGS4 act
COc1ccc(C(=O)C2CN(C)CC2c2ccc(Cl)cc2)cc1 (stereo not given) | i | i | i | i | -7.2*
C[N+]12CCC(CC1)C(=C(c1ccccc1)c1ccccc1)C2 | i | i | i | i | -8.8*
COc1cccc(N2C(=O)NC(=O)/C(=C/c3ccc4c(c3)Cc3ccccc3-4)C2=O)c1 | i | i | i | i | i
Clc1cnc(Oc2ccc(Oc3ncc(Cl)cc3Cl)cc2)c(Cl)c1 | 13* | i | i | i | i
Cc1cccc(-n2c(O)c(/C=C/C=Nc3ccccc3)c(=O)[nH]c2=O)c1 | i | i | i | i | i
CCOc1ccc(N2C(=O)NC(=O)/C(=C\c3cc(OC)c(OC)cc3[N+](=O)[O-])C2=O)cc1 | i | i | i | i | i
Oc1ccc(C(=C(Cl)Cl)c2ccc(O)cc2)cc1 | i | i | i | i | i
O=c1[nH]c(O)c(/C=C2/C=CC(c3cc(Cl)ccc3Cl)=N2)c(=O)[nH]1 | i | i | i | -7* | i
Cc1cc(C)cc(NC2=NCCCS2)c1 | i | i | i | i | i
COc1ccc(CN2CCCC(C(=O)c3ccc(Cl)cc3)C2)c(OC)c1 (stereo not given) | i | i | i | i | i
CC(=O)c1ccc2c(c1)C1C(Cl)C(Sc3ccccc3[N+](=O)[O-])CC1C(c1ccccc1[N+](=O)[O-])N2 (stereo not given) | i | i | i | i | -7.9*
CCCCn1c(O)c(C(C)=NCc2ccco2)c(=O)[nH]c1=O | i | i | i | i | i
CC1=Nc2ccccc2/C1=C/c1c(O)[nH]c(=O)[nH]c1=O | i | i | i | i | i
CSc1ccc(C(=O)C2CCCN(CCCn3cccn3)C2)cc1 (stereo not given) | i | i | i | i | i
CCCC(CCC)C(=O)OC[N+](C)(C)CCOC(=O)C(O)(c1ccccc1)C1CCCC1 (stereo not given) | i | i | i | i | i
COc1ccc(C(=O)c2nc3ccccc3n2C(C)C)cc1OC | i | i | i | i | i
Cc1c(C)c2ccc(OCC(=O)N3C[C@H]4C[C@@H](C3)c3cccc(=O)n3C4)c(C)c2oc1=O | i | i | i | i | -8.7*
Cc1ccc(Cn2cc(C=O)c(-c3ccc(F)cc3)n2)cc1 | 7.6* | i | i | i | i
Cn1c(O)c(/C=C/C=Nc2ccccc2)c(=O)n(C)c1=S | i | i | i | -8.5* | i
FC(F)(F)c1ccc2c(c1)N(CCCN1CCN(CCCl)CC1)c1ccccc1S2 | i | i | i | i | -8.9*
COc1ccc2ccccc2c1CNCCc1ccccc1 | i | i | i | i | i
COC1=CC=C2[C@H]3Cc4ccc(OC)c5c4[C@@]2(CCN3C)[C@H]1O5 | i | i | i | i | i
O=C(c1ccc(Cl)cc1)C1CCCN(Cc2cccc3cnccc23)C1 (stereo not given) | i | i | i | i | -7.3*
Cn1cc(/C=C2\C(=O)NC(=O)N(c3ccccc3)C2=O)c2ccccc21 | i | i | i | i | -7.8*
Cc1cc(C)cc(N2C(=O)NC(=O)/C(=C\c3cccn3-c3ccc(Cl)cc3)C2=O)c1 | i | i | i | i | i
SMILES | MrgX1 allo act | MrgX1 agonist | RGS4 inh | MrgX1 antag | RGS4 act
Cc1ccc(S(=O)(=O)N(C)N=O)cc1 | i | i | · | i | ·
CCN(CC)CCCOC(=O)C(OC(C)C)(c1ccccc1)c1ccccc1 | i | i | i | i | -11*
C/C=C(\C)C(=O)OC1C(C)=C2C(C1OC(=O)CCCCC)C(C)(OC(C)=O)CC(OC(=O)CCC)C1(O)C2OC(=O)C1(C)O (stereo not given) | i | 49* | i | i | -8.9*
Oc1cc(Cl)ccc1Oc1ccc(Cl)cc1Cl | i | i | i | i | -7.1*
CN[C@H]1C[C@H]2O[C@@](C)([C@H]1OC)n1c3ccccc3c3c4c(c5c6ccccc6n2c5c31)C(=O)NC4 | 10* | i | 4.9* | i | i
CC1=Nc2ccccc2/C1=C/c1c(O)n(C)c(=O)[nH]c1=O | 8.1* | i | i | i | i
CCn1cc(/C=c2/sc3n(c2=O)C2c4ccccc4OC(C)(N=3)C2C(=O)OC)c(C)n1 (stereo not given) | i | i | i | i | i
Cc1ccccc1N1CCN(C2CCCN(C(=O)COc3ccccc3)C2)CC1 (stereo not given) | i | i | i | i | i
C=CCn1c(C)c(C=C2C(=O)NC(=O)NC2=O)c2ccccc21 | i | 39* | i | i | i
O=C(c1ccc(Cl)cc1)C1CCCN(Cc2ccc3ncccc3c2)C1 (stereo not given) | i | i | i | i | -7.3*
Cc1ccc(N2C(=O)CC(=O)NC2=O)cc1Cl | i | i | i | i | i
Cc1ccnc(NS(=O)(=O)c2ccc(N=Cc3c(O)n(C)c(=O)n(C)c3=O)cc2)n1 | 6.6* | i | i | i | i
COc1ccc2c(C)c(CCC(=O)N3C[C@H]4C[C@@H](C3)c3cccc(=O)n3C4)c(=O)oc2c1 | i | i | i | i | i
O=C(NCCCN1CCOCC1)C(Cl)(Cl)Cl | i | i | i | i | i
O=C1Nc2ccccc2/C1=C/c1cnc[nH]1 | i | i | i | -6.7* | i
N=c1sccn1Cc1ccccc1F | i | i | i | i | i
CN1/C(=C\C=C\C2=[N+](C)c3ccc4ccccc4c3C2(C)C)C(C)(C)c2ccccc21 | i | i | · | i | ·
Clc1ccc(C(OCCN2CCCCC2)c2ccccc2)cc1 (stereo not given) | i | i | · | i | ·
CCN(CC)c1ccc(/C=C2/C(=O)NC(=O)N(CC3CCCO3)C2=O)cc1 (stereo not given) | i | i | i | -4.5* | i
COC(=O)C1=C(N)Oc2c(c(=O)oc3ccccc23)[C@]12C(=O)N(C)c1ccccc12 | 8.6* | i | i | i | i
CC/C(=C\C=C\[C@@H]1C=C[C@@H]2CCC[C@H]2[C@@H]1C(=O)c1ccc[nH]1)[C@@H]1O[C@@H]([C@@H](C)C(=O)O)CC[C@@H]1C | i | 35* | i | i | -8.2*
Cc1cc(N2CCCCC2)ccc1C=C1C(=O)N(C)C(=S)N(C)C1=O | i | i | i | i | i
